Assay results: ChEMBL document CHEMBL1938318, “Design, synthesis and evaluation of novel molecules with a diphenyl ether nucleus as potential antitubercular agents” (Bioorg Med Chem Lett, 2012)
Values after ≈ are worked out from the molar mass of the structure shown.

Assays:
[1] = test system: Mycobacterium tuberculosis; assay: Antitubercular activity against Mycobacterium tuberculosis H37Rv after 7 to 11 days by microdilution method; assay type: functional
Method in brief: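 M. tuberculosis H37Rv grown in Middlebrook 7H9 with OADC, diluted in 7H9-OADC to 10⁴ CFU/mL and added to serial compound dilutions in 96-well microdilution plates. Incubated at 37 °C in humidified incubator, growth scored visually. MIC = lowest concentration with growth similar to 10 CFU inoculum-only well; isoniazid positive control.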

[2] = Growth inhibition of human HepG2 cells at 20 uM after 48 hrs by MTT assay; assay type: cell-based; conditions: read-out: GI
Method in brief: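 Cells seeded at 2500/well, cultured 24 h, then exposed to compound at 20 μM for 48 h. MTT (20 μL of 5 mg/ml stock) added for 2.5 h at 37 °C. Supernatant removed, formazan dissolved in DMSO with 15–20 min shaking, absorbance read at 570 nm. Inhibitory rate is the mean of three independent experiments.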

| Structure (SMILES) | MIC [1] [µg/mL] | MIC90 [1] [µg/mL] | inhibition at 48 h, 20 µM [2] [%] |
| --- | --- | --- | --- |
| Cc1ccc(NC(=O)Cc2cccc(Oc3ccccc3)c2)nc1 | 32 (≈ 101 µM) | 8 (≈ 25.1 µM) | 12.2 |
| O=C(Cc1cccc(Oc2ccccc2)c1)Nc1cccc(Cl)c1 | 32 (≈ 94.7 µM) | 16 (≈ 47.4 µM) | 7.95 |
| O=C(Cc1cccc(Oc2ccccc2)c1)Nc1ccc(Br)cc1 | 64 (≈ 167 µM) | 16 (≈ 41.9 µM) | 15.7 |
| O=C(Cc1cccc(Oc2ccccc2)c1)Nc1ccc(Cl)c(Cl)c1 | 4 (≈ 10.7 µM) |  | 7 |
| O=C(Cc1cccc(Oc2ccccc2)c1)Nc1ccc(F)c(F)c1 | 32 (≈ 94.3 µM) | 8 (≈ 23.6 µM) | 26.7 |
| O=C(Cc1cccc(Oc2ccccc2)c1)Nc1ccc(Br)cc1Cl | 32 (≈ 76.8 µM) | 16 (≈ 38.4 µM) | 12.8 |
| N#Cc1ccccc1NC(=O)Cc1cccc(Oc2ccccc2)c1 | 32 (≈ 97.5 µM) |  | 19.1 |
| O=C(Cc1cccc(Oc2ccccc2)c1)Nc1ccc(C(F)(F)F)cc1 | 32 (≈ 86.2 µM) | 8 (≈ 21.5 µM) | 10.3 |
| O=C(Cc1cccc(Oc2ccccc2)c1)Nc1ccc(OC(F)(F)F)cc1 | 32 (≈ 82.6 µM) | 16 (≈ 41.3 µM) | 4.71 |
| COc1ccc(NC(=O)Cc2cccc(Oc3ccccc3)c2)c(OC)c1 | 32 (≈ 88.1 µM) |  | 4.11 |
| O=C(Cc1cccc(Oc2ccccc2)c1)Nc1cccc([N+](=O)[O-])c1 | 32 (≈ 91.9 µM) | 16 (≈ 45.9 µM) | 0.95 |
| O=C(Cc1cccc(Oc2ccccc2)c1)Nc1ccc([N+](=O)[O-])cc1 | 32 (≈ 91.9 µM) | 8 (≈ 23 µM) | 36.4 |
| O=C(Cc1cccc(Oc2ccccc2)c1)Nc1cccc2ccccc12 | 64 (≈ 181 µM) | 32 (≈ 90.5 µM) | 3.31 |
| O=C(Cc1cccc(Oc2ccccc2)c1)NC(c1ccccc1)c1ccccc1 | 32 (≈ 81.3 µM) | 8 (≈ 20.3 µM) | 4.84 |
| COc1ccc2nc(NC(=O)Cc3cccc(Oc4ccccc4)c3)sc2c1 | 16 (≈ 41 µM) | 8 (≈ 20.5 µM) | 4.29 |
| O=C(Cc1cccc(Oc2ccccc2)c1)Nc1nccs1 | 32 (≈ 103 µM) | 16 (≈ 51.6 µM) | 39.9 |
| O=C(Cc1cccc(Oc2ccc(Cl)cc2)c1)Nc1cccc(Cl)c1 | 32 (≈ 86 µM) | 16 (≈ 43 µM) | 27.1 |
| O=C(Cc1cccc(Oc2ccc(F)cc2)c1)Nc1cccc(Cl)c1 | 32 (≈ 89.9 µM) | 16 (≈ 45 µM) | 23.5 |
| O=C(Nc1cccc(Cl)c1)c1cccc(Oc2ccccc2)c1 | 32 (≈ 98.8 µM) | 16 (≈ 49.4 µM) | 7.07 |
| O=C(CCc1cccc(Oc2ccccc2)c1)Nc1cccc(Cl)c1 | 32 (≈ 91 µM) | 16 (≈ 45.5 µM) | 25.1 |
| O=C(CCCc1cccc(Oc2ccccc2)c1)Nc1cccc(Cl)c1 | 32 (≈ 87.5 µM) | 16 (≈ 43.7 µM) |  |
| O=C(Nc1cccc(Cl)c1)c1ccc(Oc2ccccc2)cc1 | 32 (≈ 98.8 µM) | 16 (≈ 49.4 µM) | 29.2 |
| NNC(=O)c1ccncc1 [ISONIAZID] | 0.0625 (≈ 0.456 µM) | 0.0625 (≈ 0.456 µM) | 3.51 |
